# ChEMBL document CHEMBL4033653, “Effect of 1,2,3-triazole salts, non-classical bioisosteres of miltefosine, on Leishmania amazonensis” (Bioorg Med Chem, 2017)
# Assays:
# Leishmania amazonensis [1] = assay: Antileishmanial activity against Leishmania amazonensis WHOM/BR/75/Josefa promastigotes transfected with green fluorescent protein after 72 hrs by MTT assay; assay type: functional
# Leishmania amazonensis [2] = assay: Antileishmanial activity against Leishmania amazonensis IFLA/BR/1967/PH8 amastigotes infected in murine macrophages after 72 hrs by fluorometric analysis; assay type: functional; conditions: IFLA/BR/1967/PH8, 72 h
# [3] = Cytotoxicity against mouse peritoneal macrophages after 72 hrs by MTT assay; assay type: cell-based, Peritoneal macrophage; conditions: peritoneal macrophages
# [4] = Selectivity index, ratio of CC50 for mouse peritoneal macrophages to IC50 for Leishmania amazonensis IFLA/BR/1967/PH8 amastigotes
# Outline: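 SI = CC50 for mouse peritoneal macrophages / amastigote IC50. […] IC50: WT-infected macrophages treated with 0.78–100.0 µM in sterile water; burden scored by counting amastigotes and infected/uninfected cells in at least 200 macrophages. Three experiments in duplicate.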
# Leishmania amazonensis [5] = assay: Antileishmanial activity against Leishmania amazonensis IFLA/BR/1967/PH8 amastigotes infected in murine macrophages at 3.6 uM incubated for 72 hrs followed by compound washout measured after 72 hrs by microscopic method relative to control; assay type: functional; conditions: IFLA/BR/1967/PH8, 72 h
# Outline: (§1)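 Macrophages infected with WT PH8 parasites treated 72 h at 33 °C, 5% CO2; washed twice in PBS, then held in drug-free Warren's medium + 10% serum at 25 °C for 72 h; viable promastigotes counted microscopically versus untreated; three independent experiments in duplicate.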
# Leishmania amazonensis [6] = assay: Antileishmanial activity against Leishmania amazonensis IFLA/BR/1967/PH8 amastigotes infected in murine macrophages at 1.8 uM incubated for 72 hrs followed by compound washout measured after 72 hrs by microscopic method relative to control; assay type: functional; conditions: IFLA/BR/1967/PH8, 72 h; outline: as §1
# Leishmania amazonensis [7] = assay: Induction of mitochondrial membrane potential loss in Leishmania amazonensis IFLA/BR/1967/PH8 promastigotes at 10 uM after 24 hrs by JC-1 staining-based spectrofluorometric analysis relative to control; assay type: functional
# Outline: (§2)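 Exponential WT promastigotes (1x10^7 cells/mL) treated 24 h at 25 °C; washed, JC-1 loaded, read at 485/528 and 540/600 nm; Δψm as 600/528 ratio, untreated = 100%; FCCP 20.0 µM for 30 min as positive control; three experiments in triplicate.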
# Leishmania amazonensis [8] = assay: Induction of mitochondrial membrane potential loss in Leishmania amazonensis IFLA/BR/1967/PH8 promastigotes at 5 uM after 24 hrs by JC-1 staining-based spectrofluorometric analysis relative to control; assay type: functional; outline: as §2
# Leishmania amazonensis [9] = assay: Induction of mitochondrial membrane potential loss in Leishmania amazonensis IFLA/BR/1967/PH8 promastigotes at 2.5 uM after 24 hrs by JC-1 staining-based spectrofluorometric analysis relative to control; assay type: functional
# Outline: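 Exponential-phase WT (PH8) promastigotes at 1x10^7 cells/mL, treated 24 h at 25 °C with 2.5–20.0 µM, then harvested, washed and loaded with JC-1. Fluorescence read at 485/528 and 540/600 nm; ΔΨm taken as the 600/528 ratio. Untreated control set to 100%. Positive control was FCCP 20.0 µM for 30 min. Three experiments in triplicate.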
# Leishmania amazonensis [10] = assay: Induction of ROS accumulation in Leishmania amazonensis IFLA/BR/1967/PH8 promastigotes at 20 uM after 72 hrs by H2DCFDA staining-based fluorometric analysis relative to control; assay type: functional
# Outline: (§3)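 WT exponential-phase promastigotes treated at 25 °C; adjusted to 2x10^7 cells in PBS, loaded with H2DCFDA 30 min dark at room temperature; fluorescence 485/528 nm versus untreated; three independent experiments.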
# Leishmania amazonensis [11] = assay: Induction of ROS accumulation in Leishmania amazonensis IFLA/BR/1967/PH8 promastigotes at 10 uM after 72 hrs by H2DCFDA staining-based fluorometric analysis relative to control; assay type: functional; outline: as §3
# Leishmania amazonensis [12] = assay: Induction of ROS accumulation in Leishmania amazonensis IFLA/BR/1967/PH8 promastigotes at 5 uM after 72 hrs by H2DCFDA staining-based fluorometric analysis relative to control; assay type: functional; outline: as §3
# Leishmania amazonensis [13] = assay: Induction of lipid inclusions in Leishmania amazonensis IFLA/BR/1967/PH8 promastigotes at 10 uM after 24 hrs by Nile Red satining-based spectrofluorometric analysis relative to control; assay type: functional
# Outline: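 WT (PH8) promastigotes at 1x10^7 cells/mL in exponential phase, cultured 24 h at 25 °C with or without 2.5–20.0 µM. Parasites incubated with Nile Red, then fluorescence measured spectrofluorometrically. Reported as arbitrary fluorescence units versus untreated parasites, mean of three experiments run in triplicate.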
# Leishmania amazonensis [14] = assay: Induction of apoptosis in Leishmania amazonensis IFLA/BR/1967/PH8 promastigotes assessed as necrotic population at 20 uM after 24 hrs by Annexin V-FITC/PI staining based flow cytometric analysis (reference value: 0.03%); assay type: functional
# Outline: (§4)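 Exponential-phase WT promastigotes (1x10^7 cells/mL) cultured 24 h at 25 °C; stained annexin V-FITC plus PI, flow cytometry with 10,000 events gated on parasites; quadrant percentages; three independent experiments.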
# Leishmania amazonensis [15] = assay: Induction of apoptosis in Leishmania amazonensis IFLA/BR/1967/PH8 promastigotes assessed as early apoptotic population at 10 uM after 24 hrs by Annexin V-FITC/PI staining based flow cytometric analysis (reference value: 5.29%); assay type: functional; outline: as §4
# Leishmania amazonensis [16] = assay: Induction of apoptosis in Leishmania amazonensis IFLA/BR/1967/PH8 promastigotes assessed as late apoptotic population at 10 uM after 24 hrs by Annexin V-FITC/PI staining based flow cytometric analysis (reference value: 2.62%); assay type: functional; outline: as §4
# Leishmania amazonensis [17] = assay: Induction of apoptosis in Leishmania amazonensis IFLA/BR/1967/PH8 promastigotes assessed as necrotic population at 10 uM after 24 hrs by Annexin V-FITC/PI staining based flow cytometric analysis (reference value: 0.03%); assay type: functional; outline: as §4
# Leishmania amazonensis [18] = assay: Induction of apoptosis in Leishmania amazonensis IFLA/BR/1967/PH8 promastigotes assessed as late apoptotic population at 5 uM after 24 hrs by Annexin V-FITC/PI staining based flow cytometric analysis (reference value: 2.62%); assay type: functional; outline: as §4
# Leishmania amazonensis [19] = assay: Induction of apoptosis in Leishmania amazonensis IFLA/BR/1967/PH8 promastigotes assessed as necrotic population at 5 uM after 24 hrs by Annexin V-FITC/PI staining based flow cytometric analysis (reference value: 0.03%); assay type: functional; outline: as §4
# Leishmania amazonensis [20] = assay: Induction of apoptosis in Leishmania amazonensis IFLA/BR/1967/PH8 promastigotes assessed as late apoptotic population at 2.5 uM after 24 hrs by Annexin V-FITC/PI staining based flow cytometric analysis (reference value: 2.62%); assay type: functional
# Leishmania amazonensis [21] = assay: Induction of apoptosis in Leishmania amazonensis IFLA/BR/1967/PH8 promastigotes assessed as necrotic population at 2.5 uM after 24 hrs by Annexin V-FITC/PI staining based flow cytometric analysis (reference value: 0.03%); assay type: functional
# Leishmania amazonensis [22] = assay: Induction of autophagy in Leishmania amazonensis IFLA/BR/1967/PH8 promastigotes at 20 uM after 24 hrs by MDC staining-based fluorometric analysis relative to control; assay type: functional
# Outline: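 Exponential WT promastigotes (1x10^7 cells/mL) treated 24 h at 25 °C; washed, adjusted to 10x10^6 cells/mL, 100 µM monodansylcadaverine 1 h dark at 25 °C; fluorescence 335/460 nm versus untreated; three independent experiments.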
structure (smiles),measurement,setting,value
CC(=O)[O-].CCCCCCCCCCn1cc(CO)[n+](C)n1,IC50,Leishmania amazonensis [1],3.3 µM
same,IC50,Leishmania amazonensis [2],0.9 µM
same,CC50 at 72 h,[3],116 µM
same,Ratio CC50/IC50,[4],128.8
same,inhibition at 3.6 µM,Leishmania amazonensis [5],83.1%
same,inhibition at 1.8 µM,Leishmania amazonensis [6],69%
same,Activity,Leishmania amazonensis [7],32.5%
same,Activity,Leishmania amazonensis [8],20%
same,Activity,Leishmania amazonensis [9],37.5%
same,Activity,Leishmania amazonensis [10],75.5%
same,Activity,Leishmania amazonensis [11],54%
same,Activity,Leishmania amazonensis [12],40.7%
same,fold change (FC),Leishmania amazonensis [13],1.9
same,Activity,Leishmania amazonensis [14],3.97%
same,Activity,Leishmania amazonensis [15],28.56%
same,Activity,Leishmania amazonensis [16],11.16%
same,Activity,Leishmania amazonensis [17],2.18%
same,Activity,Leishmania amazonensis [18],1.58%
same,Activity,Leishmania amazonensis [19],0.3%
same,Activity,Leishmania amazonensis [20],0.82%
same,Activity,Leishmania amazonensis [21],0.16%
same,Activity,Leishmania amazonensis [22],49.8%
